# From ChEMBL document CHEMBL4152196, “Design, synthesis and biological evaluation of novel trimethylangelicin analogues targeting nuclear factor kB (NF-kB)” (Eur J Med Chem, 2018)
# Active and inactive are the calls of the source. No cut-off for these calls is given here.
# Tests used:
# Salmonella typhimurium [1] = assay: Genotoxicity in Salmonella typhimurium TA97A assessed as revertant colonies at 10 uL/plate in presence of Sprague-Dawley rat S9 metabolic activation after 72 hrs by Ames test (reference value: 1); assay type: toxicity, organism-based; details: salmonella enterica subsp. enterica serovar typhimurium
# Salmonella typhimurium [2] = assay: Genotoxicity in Salmonella typhimurium TA97A assessed as revertant colonies at 5 uL/plate in presence of Sprague-Dawley rat S9 metabolic activation after 72 hrs by Ames test (reference value: 1); assay type: toxicity, organism-based; details: salmonella enterica subsp. enterica serovar typhimurium
# Salmonella typhimurium [3] = assay: Genotoxicity in Salmonella typhimurium TA98 assessed as revertant colonies at 1 uL/plate in presence of Sprague-Dawley rat S9 metabolic activation after 72 hrs by Ames test (reference value: 1); assay type: toxicity, organism-based; details: salmonella enterica subsp. enterica serovar typhimurium
# IB3-1 = assay: Inhibition of TNF-alpha induced IL-17 production in human IB3-1 cells at 1 uM preincubated for 5 hrs followed by TNF-alpha stimulation and measured after 24 hrs relative to control; assay type: functional
# Procedure, shortened: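 IB3-1 cells (CF patient, ΔF508/W1282X, adeno12/SV40-immortalized) grown in LHC-8 with 5% FBS, no gentamycin, 37°C/5% CO₂; 60% confluent monolayers seeded, compound added after 24 h, 5 h before 80 ng/ml TNF-α, then 24 h further incubation. Cytokines in supernatants measured by Bioplex 27-plex Luminex bead assay: beads, detection antibody, streptavidin–phycoerythrin, 30/30/10 min at room temperature.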
# Salmonella typhimurium [4] = assay: Genotoxicity in Salmonella typhimurium TA97A assessed as revertant colonies at 100 uL/plate in absence of Sprague-Dawley rat S9 metabolic activation after 72 hrs by Ames test (reference value: 1); assay type: toxicity, organism-based; details: salmonella enterica subsp. enterica serovar typhimurium
# Salmonella typhimurium [5] = assay: Genotoxicity in Salmonella typhimurium TA1535 assessed as revertant colonies at 1 uL/plate in absence of Sprague-Dawley rat S9 metabolic activation after 72 hrs by Ames test (reference value: 1); assay type: toxicity, organism-based; details: salmonella enterica subsp. enterica serovar typhimurium
# Salmon testes DNA [6] = assay: Binding affinity to salmon testes DNA assessed as DNA intercalation by linear flow dichroism analysis; details: Salmonidae
# Salmonella typhimurium [7] = assay: Genotoxicity in Salmonella typhimurium TA1535 assessed as revertant colonies at 50 uL/plate in presence of Sprague-Dawley rat S9 metabolic activation after 72 hrs by Ames test (reference value: 1); assay type: toxicity, organism-based; details: salmonella enterica subsp. enterica serovar typhimurium
# Salmonella typhimurium [8] = assay: Genotoxicity in Salmonella typhimurium TA100 assessed as revertant colonies at 10 uL/plate in absence of Sprague-Dawley rat S9 metabolic activation after 72 hrs by Ames test (reference value: 1); assay type: toxicity, organism-based; details: salmonella enterica subsp. enterica serovar typhimurium
# Salmonella typhimurium [9] = assay: Genotoxicity in Salmonella typhimurium TA100 assessed as revertant colonies at 5 uL/plate in presence of Sprague-Dawley rat S9 metabolic activation after 72 hrs by Ames test (reference value: 1); assay type: toxicity, organism-based; details: salmonella enterica subsp. enterica serovar typhimurium
# Salmonella typhimurium [10] = assay: Genotoxicity in Salmonella typhimurium TA100 assessed as revertant colonies at 100 uL/plate in presence of Sprague-Dawley rat S9 metabolic activation after 72 hrs by Ames test (reference value: 1); assay type: toxicity, organism-based; details: salmonella enterica subsp. enterica serovar typhimurium
# Salmonella typhimurium [11] = assay: Genotoxicity in Salmonella typhimurium TA97A assessed as revertant colonies at 1 uL/plate in absence of Sprague-Dawley rat S9 metabolic activation after 72 hrs by Ames test (reference value: 1); assay type: toxicity, organism-based; details: salmonella enterica subsp. enterica serovar typhimurium
# Salmon testes DNA [12] = assay: Binding affinity to salmon testes DNA assessed as furocoumarin-pyrimidine base formation in presence of 15 J/cm2 UVA light irradiation by TLC analysis; assay type: nucleic-acid assay; details: Salmonidae
# Salmonella typhimurium [13] = assay: Genotoxicity in Salmonella typhimurium TA98 assessed as revertant colonies at 50 uL/plate in presence of Sprague-Dawley rat S9 metabolic activation after 72 hrs by Ames test (reference value: 1); assay type: toxicity, organism-based; details: salmonella enterica subsp. enterica serovar typhimurium
# Salmonella typhimurium [14] = assay: Genotoxicity in Salmonella typhimurium TA100 assessed as revertant colonies at 50 uL/plate in absence of Sprague-Dawley rat S9 metabolic activation after 72 hrs by Ames test (reference value: 1); assay type: toxicity, organism-based; details: salmonella enterica subsp. enterica serovar typhimurium
# Salmonella typhimurium [15] = assay: Genotoxicity in Salmonella typhimurium TA1535 assessed as revertant colonies at 100 uL/plate in presence of Sprague-Dawley rat S9 metabolic activation after 72 hrs by Ames test (reference value: 1); assay type: toxicity, organism-based; details: salmonella enterica subsp. enterica serovar typhimurium
# Salmonella typhimurium [16] = assay: Genotoxicity in Salmonella typhimurium TA1535 assessed as revertant colonies at 100 uL/plate in absence of Sprague-Dawley rat S9 metabolic activation after 72 hrs by Ames test (reference value: 1); assay type: toxicity, organism-based; details: salmonella enterica subsp. enterica serovar typhimurium
# Salmonella typhimurium [17] = assay: Genotoxicity in Salmonella typhimurium TA98 assessed as revertant colonies at 5 uL/plate in presence of Sprague-Dawley rat S9 metabolic activation after 72 hrs by Ames test (reference value: 1); assay type: toxicity, organism-based; details: salmonella enterica subsp. enterica serovar typhimurium
# Salmon testes DNA [18] = assay: Induction of damage in salmon testes DNA at 100 uM in presence of 2.5 to 7.5 J/cm2 UVA irradiation by ethidium bromide dye-based agarose gel electrophoresis analysis; assay type: nucleic-acid assay; details: salmonidae
# Salmonella typhimurium [19] = assay: Genotoxicity in Salmonella typhimurium TA97A assessed as revertant colonies at 100 uL/plate in presence of Sprague-Dawley rat S9 metabolic activation after 72 hrs by Ames test (reference value: 1); assay type: toxicity, organism-based; details: salmonella enterica subsp. enterica serovar typhimurium
# U-251 = assay: Cytotoxicity against human U251 cells after 2 days by cell counting analysis; assay type: cell-based; details: u-251, 48 h
# Salmonella typhimurium [20] = assay: Genotoxicity in Salmonella typhimurium TA98 assessed as revertant colonies at 100 uL/plate in presence of Sprague-Dawley rat S9 metabolic activation after 72 hrs by Ames test (reference value: 1); assay type: toxicity, organism-based; details: salmonella enterica subsp. enterica serovar typhimurium
# Salmonella typhimurium [21] = assay: Genotoxicity in Salmonella typhimurium TA100 assessed as revertant colonies at 5 uL/plate in absence of Sprague-Dawley rat S9 metabolic activation after 72 hrs by Ames test (reference value: 1); assay type: toxicity, organism-based; details: salmonella enterica subsp. enterica serovar typhimurium
# Salmonella typhimurium [22] = assay: Genotoxicity in Salmonella typhimurium TA98 assessed as revertant colonies at 100 uL/plate in absence of Sprague-Dawley rat S9 metabolic activation after 72 hrs by Ames test (reference value: 1); assay type: toxicity, organism-based; details: salmonella enterica subsp. enterica serovar typhimurium
# Salmonella typhimurium [23] = assay: Genotoxicity in Salmonella typhimurium TA100 assessed as revertant colonies at 1 uL/plate in presence of Sprague-Dawley rat S9 metabolic activation after 72 hrs by Ames test (reference value: 1); assay type: toxicity, organism-based; details: salmonella enterica subsp. enterica serovar typhimurium
# Salmonella typhimurium [24] = assay: Genotoxicity in Salmonella typhimurium TA98 assessed as revertant colonies at 1 uL/plate in absence of Sprague-Dawley rat S9 metabolic activation after 72 hrs by Ames test (reference value: 1); assay type: toxicity, organism-based; details: salmonella enterica subsp. enterica serovar typhimurium
smiles,measurement,setting,value
CCc1cc2c(C(C)C)cc(=O)oc2c2c(C)coc12,T/C,Salmonella typhimurium [1],1.2
same,T/C,Salmonella typhimurium [2],1.1
same,T/C,Salmonella typhimurium [3],0.8
same,inhibition at 1 µM,IB3-1,> 20%
same,T/C,Salmonella typhimurium [4],1
same,T/C,Salmonella typhimurium [5],1.1
same,Activity,Salmon testes DNA [6],inactive
same,T/C,Salmonella typhimurium [7],1
same,T/C,Salmonella typhimurium [8],0.8
same,T/C,Salmonella typhimurium [9],1.1
same,T/C,Salmonella typhimurium [10],1.5
same,T/C,Salmonella typhimurium [11],1.1
same,Activity,Salmon testes DNA [12],inactive
same,T/C,Salmonella typhimurium [13],0.7
same,T/C,Salmonella typhimurium [14],0.9
same,T/C,Salmonella typhimurium [15],0.8
same,T/C,Salmonella typhimurium [16],0.9
same,T/C,Salmonella typhimurium [17],0.6
same,Activity,Salmon testes DNA [18],Not Active
same,T/C,Salmonella typhimurium [19],1
same,Activity,U-251,Non-Toxic
same,T/C,Salmonella typhimurium [20],0.6
same,T/C,Salmonella typhimurium [21],1
same,T/C,Salmonella typhimurium [22],1.2
same,T/C,Salmonella typhimurium [23],1.1
same,T/C,Salmonella typhimurium [24],1.1
